Test results from publication PMC7496803 (Chemistry (Weinheim an Der Bergstrasse, Germany), 2020).

Legend:
[1] = system: HeLa cells; assay: Phototoxicity, resazurin cell viability assay after 525 nm irradiation; format: cell-based
Method in brief: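 HeLa, 2×10^4 per well in DMEM (2.5 % FBS), 21 h before dosing. Turn-off or turn-on peptide photosensitizers in water/12.5 % MeCN, 4.00–0.03 μm final, triplicate, 2 h. Irradiated at 525 nm by LED array, 69.4±0.6 W m−2 for 160 s, then 18 h. Resazurin fluorescence viability; IC50 by four-parameter variable-slope log(inhibitor)–response fit; untreated and vehicle controls; ≥2 independent experiments.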

[2] = system: PC-3 cells; assay: Phototoxicity, resazurin cell viability assay after 525 nm irradiation; format: cell-based
[3] = in MeOH; cited from earlier work

Row | Molecule | phototoxicity variation turn-off/turn-on (IC50 6OFF / IC50 6ON) [1] | OFF/ON ratio (IC50 6OFF / IC50 6ON) [2] | Φ Δ of the reference photosensitizers [3]
1 | CCCCCCCCCCCCCCCC(=O)NCCCC[C@H](NC(=O)[C@H](CSCC(=O)NCc1cn(CCOc2ccc(C3=C4C(C)=C(I)C(C)=[N+]4[B-](F)(F)n4c(C)c(I)c(C)c43)cc2)nn1)NC(=O)c1ccc(-c2nnc(C)c3c2CCC(O)CCC3)cc1)C(=O)N[C@@H](CCCNC(=N)N)C(=O)N[C@@H](CCCNC(=N)N)C(=O)N[C@@H](CCCNC(=N)N)C(=O)N[C@@H](CCCNC(=N)N)C(N)=O (stereo partly shown) [6ON, [TCO:Tz]‐C(2I‐BODIPY)‐K(PA)RRRR‐CONH2] | 3.8 fold | 3.3 fold | –
2 | Erythrosine B | – | – | 0.6
3 | O=C([O-])c1c(Cl)c(Cl)c(Cl)c(Cl)c1-c1c2cc(I)c(=O)c(I)c-2oc2c(I)c([O-])c(I)cc12.[Na+].[Na+] [rose bengal] | – | – | 0.76
